Bioassay records deposited in PubChem BioAssay by several laboratories.
MC4R ag barr = MC4R agonists recruiting beta-arrestin, primary screen, cell-based, luminescence, agonist arm of biased-ligand search. Melanocortin receptor 4 (Homo sapiens), P32245. U2OS MC4R beta-arrestin complementation; percent of melanotan II response, DMSO zero. activation, % at 8.9 µM. actives 0.98% (n = 360,000). AID 540308, 2011;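 active = activation above a per-plate cutoff, the mean activation of sample wells on that plate plus 3 SD, cut at about 8% in these data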
Target sequence (P32245 whole entry, looked up): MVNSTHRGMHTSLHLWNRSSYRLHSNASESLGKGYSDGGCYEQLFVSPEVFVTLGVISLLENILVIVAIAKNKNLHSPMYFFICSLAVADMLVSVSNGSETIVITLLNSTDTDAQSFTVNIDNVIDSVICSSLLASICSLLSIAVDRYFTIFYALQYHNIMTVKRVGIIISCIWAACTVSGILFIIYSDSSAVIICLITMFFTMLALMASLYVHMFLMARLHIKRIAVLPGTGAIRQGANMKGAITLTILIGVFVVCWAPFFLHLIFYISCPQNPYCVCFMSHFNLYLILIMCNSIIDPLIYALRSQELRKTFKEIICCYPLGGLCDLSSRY
NR2E3 ag-1 = NR2E3 agonists in two-hybrid cells, primary screen, cell-based, luminescence, CHO-S, Gal4-NCOR/VP16-NR2E3; luciferase; Photoreceptor-specific nuclear receptor (Homo sapiens), Q9Y5X4; AID 602229, 2012; actives 0.35% (n = 360,000); inhibition of corepressor binding, % at 3.98 µM;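 active = inhibition above the mean of all tested compounds plus 3 SD, cut at about 70% in these data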;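 note: 0% = DMSO with NR2E3 transfected cells and 100% = cells lacking NR2E3 construct; higher means lower luciferase signal from less NR2E3 corepressor binding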
PG9 Ab binder = binders of HIV-1 gp120 antibody PG9, primary screen, biochemical, TR-FRET; HIV-1 gp120 / PG9 antibody interaction; TR-FRET gp120-PG9 antibody binding; inhibition, % at 6.7 µM; actives 0.43% (n = 360,000); in the data active = inhibition above about 8.5%
NR2E3 ag-2 = inhibitors of NR2E3-RetCOR corepressor binding, primary screen, NR2E3 agonist project, biochemical, TR-FRET, GST-NR2E3, biotin-RetCOR. 1536-well. inhibition of corepressor binding, % at 4.78 µM. actives 0.12% (n = 320,000). AID 2300, 2010;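 active = percent inhibition above the cutoff of mean plus 3 SD of all tested compounds, set per screening campaign, cut at about 20% in these data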;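 note: 0% = DMSO wells and 100% = biotin wells as full block of FRET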
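system = GST-tagged NR2E3 plus biotinylated RetCOR corepressor | input = 1.35 nM GST-NR2E3 | also added = 7 nM biotin-RetCOR | schedule = 5 h incubation at 4 °C | measured by = TR-FRET with europium anti-GST and streptavidin-D2, 340 nm excitation | read-out = percent loss of FRET ratio relative to control wells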
Rev-erbA mod = modulators of Rev-erb alpha DNA binding, primary screen, biochemical, FITC-DNA, fluorescence polarization, uHTS | Nuclear receptor subfamily 1 group D member 1 (Homo sapiens), P20393 | Rev-erbα–FITC-DNA binding, 90 min | activity, % at 10 µM | actives 0.79% (n = 370,000) | AID 1259318, 2017;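 active = activity above about 14%, limit read from the data; passing the limit was not always enough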;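 note: 0% = DMSO wells with 35 nM protein and 100% = DMSO wells with 750 nM protein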
MC4R antag cAMP = MC4R antagonists of cAMP signaling, primary screen, cell-based, TR-FRET, antagonist arm of biased-ligand search; AID 540295, 2011; MC4R-expressing cells, MTII-stimulated cAMP, LANCE TR-FRET; actives 0.48% (n = 360,000); inhibition, % at 6.5 µM;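 active = inhibition above its plate's cutoff, the mean of tested wells on that plate plus 3 SD, cut at about 29% in these data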;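 note: 0% = Melanotan II alone and 100% = Melanotan II plus saturating MCL0020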
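Assay system: human MC4R-expressing U2OS cells; reagent: Melanotan II stimulation of cells; dosing: 6.5 µM single dose; timing: compound 30 min, challenge 1 h, detection 1 h; signal: TR-FRET cAMP assay; replicates: one well per compound, no replicates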
Active calls of the source: *; . = no result shown. Most compounds without a hit are left out; they make up all but 2.7% or so of the library.

SMILES	MC4R ag barr	NR2E3 ag-1	PG9 Ab binder	NR2E3 ag-2	Rev-erbA mod	MC4R antag cAMP
CC(=O)Nc1ccc(NC(=O)[C@@H](NC(=O)N2C[C@H]3C[C@@H](C2)c2cccc(=O)n2C3)C(C)C)cc1	-1	-25	0	-4	1	8
CN1CCCC(C)(C(=O)Nc2cccc(Oc3ccccc3)c2)C1 (centres undefined)	-1	7	1	.	2	0
O=C(NCCOc1ccccc1)C1Nc2ccc(C(F)(F)F)cc2C2c3ccccc3CC12 (centres undefined)	-1	-4	0	2	-2	0
OCC1(Cc2cccc(C(F)(F)F)c2)CCN(Cc2cc3ccccc3o2)CC1	9.2*	16	1	0	2	19
Cc1ccccc1NC(=O)CC1S/C(=N/c2nccs2)N(C)C1=O (centres undefined)	1	-22	1	1	-1	11
COC(=O)c1c(-c2ccco2)csc1NC(=O)C1CC=CCC1C(=O)O (centres undefined)	-1	-19	9.7*	8	1	9
c1ccc(-c2nc(-c3ccc(-c4ccon4)s3)no2)cc1	-1	-59	0	2	10	8
O=C(CNC(=O)/C(=C\c1ccc(F)cc1)NC(=O)c1ccccc1)OCc1ccccc1	0	1	0	5	1	44*
COc1ccc(C[C@H]2CN3C(=NC[C@@H]3Cc3ccccc3)N2CCNC(=O)c2ccc(C)c(Br)c2)cc1	23*	3	.	6	.	9
N#CC(C#N)=C(Nc1ccc(F)cc1)SCc1cccc(Br)c1	1	94*	2	2	0	4
O=c1[nH]n(-c2cccc3cccnc23)c(=O)c2ccccc12	0	-12	-1	-1	-1	12
CCN(CC)S(=O)(=O)c1ccc(-c2nnc(SCc3nnc(-c4ccccc4)o3)o2)cc1	8.4*	-8	0	3	-5	4
Cc1ccc(C(=O)NNc2c3ccccc3nc3ccccc23)cc1	-2	-16	-5	-6	-4	-13
Cc1cc(C)n(C(=O)/C(C#N)=C/N(C)C)n1	-2	9	-1	-1	4	4
C#CCOCCOCCOCCNc1nc(N2CCN(C(=O)CCCCCCCCCCNC(=O)[C@H](CCCCN)n3cc(C)nn3)CC2)nc(N2CCN(C(=O)CCCCCCCCCCNC(=O)[C@@H]([C@H](C)CC)n3cc(CCCCCN)nn3)CC2)n1	-1	15	.	0	.	52*
C=CC[n+]1ccc(/C=C2\C=Cc3cc(C)ccc3N2CC)c2ccccc21	-2	93*	.	.	.	-24
CCC(C)NC(=O)c1ccc(CSCc2ccc(Cl)cc2)o1 (centres undefined)	-2	-13	0	-1	2	9
O=C(N/N=C/c1ccccn1)c1cc(C2CC2)[nH]n1	-4	-39	-2	3	-2	1
COC(=O)c1cc(Br)ccc1NC(=O)Nc1ccccc1	-4	7	-1	0	-2	4
O=S(=O)(CCc1nnc(-c2ccc(Br)cc2)o1)c1ccc(Cl)cc1	-1	-5	1	1	2	2
CC1(C(=O)NC2CCc3ccccc32)CCN1CCc1ccccc1 (centres undefined)	8.6*	-1	0	.	0	3
Cc1ccc(SCc2ccc(C(=O)Nc3cccc([N+](=O)[O-])c3)cc2)cc1	27*	-29	-2	4	1	3
CC1CN(C(=O)CN2C(=O)NC3(CCCCCCC3)C2=O)CC(C)O1 (centres undefined)	0	6	-2	-1	-3	-3
CCOC(=O)c1[nH]c(C)c(C(=O)OCC(=O)N(C)C2CCS(=O)(=O)C2)c1C (centres undefined)	8.3*	12	-1	1	5	7
CCCCn1c(N)c(N(CCOC)C(=O)c2cc(=O)[nH]c3ccccc23)c(=O)[nH]c1=O	0	-16	1	6	3	3
SMILES	MC4R ag barr	NR2E3 ag-1	PG9 Ab binder	NR2E3 ag-2	Rev-erbA mod	MC4R antag cAMP
CC1CCCCC1NC(=S)NC(=O)c1cccs1 (centres undefined)	0	-14	0	6	5	3
C=CCn1c(SCC(=O)N2CCOCC2)nc2c([nH]c3ccccc32)c1=O	-1	-16	-2	3	2	-31
Cc1cc(C(=O)OCC(=O)Nc2cc(S(=O)(=O)N3CCOCC3)ccc2Cl)c(C)o1	2	-8	-1	3	6	4
O=C(Nc1nnc(SCc2ccc(Cl)cc2)s1)c1ccco1	8.8*	-20	0	2	9	-3
CCc1nc(NCCC(C)C)c2nnn(Cc3ccccc3)c2n1	8.9*	9	0	5	3	5
O=C(N/C(=C\c1ccccc1)C(=O)N1CCOCC1)c1ccco1	-1	-8	-1	7	0	5
C#CCOCCOCCOCCNc1nc(N2CCN(C(=O)CCCCCCCCCCNC(=O)[C@@H](CCSC)n3cc(CCO)nn3)CC2)nc(N2CCN(C(=O)CCCCCCCCCCNC(=O)[C@H]([C@@H](C)CC)n3cc(CCCCN=C(N)N)nn3)CC2)n1	2	2	.	2	.	41*
CC(C)(C)N1C(=O)c2ccccc2NC(=O)C1C(=O)NCCOc1ccccc1 (centres undefined)	.	.	-1	.	-4	.
C=CCn1c(SCC(=O)NCc2ccco2)nc2ccccc2c1=O	0	3	1	0	-4	-3
Cc1c(C(=O)NCc2cccc([N+](=O)[O-])c2)sc(=O)n1Cc1ccccc1F	0	19	0	.	-1	-8
COc1ccc(C(C(=O)NC2CCCCC2)N(C(=O)CCl)c2cccc(Cl)c2)cc1 (centres undefined)	25*	-6	1	5	5	1
FC(F)(F)c1ccc(N2CCN(Cc3ccc4c(c3)OCO4)CC2)nc1	9.2*	3	0	-1	-5	2
COc1ccc(Cl)c(Cn2c(NCc3ccco3)nc3c2c(=O)n(C)c(=O)n3C)c1	0	72*	-2	1	-8	-2
OCC1OC(n2cnc3c(NCCc4ccccc4)ncnc32)C(O)C1O (centres undefined)	0	6	0	5	2	16
C=CCOc1ccccc1CN(C(=O)CCl)c1ccc2c(c1)OCO2	15*	-13	-2	-2	-4	9
Nc1nc(C2CC(=O)OC23CCCCC3)cs1 (centres undefined)	-1	5	0	-2	-3	0
CC(=O)Nc1cc(OC(C)=O)c2nonc2c1OC(C)=O	0	13	-10	39*	1	-13
CCOC(=O)N1CCN(CCC(=O)c2ccc(Cl)cc2)CC1	-3	-19	-2	-1	-4	14
O=C(CN1C(=O)S/C(=C/c2cccn2-c2ccc(O)cc2)C1=O)N1CCCC1	1	12	-2	0	3	0
C#CCOCCOCCOCCNc1nc(N2CCN(C(=O)CCCCCCCCCCNC(=O)Cn3cc(C[C@@H](C)O)nn3)CC2)nc(N2CCN(C(=O)CCCCCCCCCCNC(=O)[C@H](CCCCN)n3cc(C[C@@H](C)CC)nn3)CC2)n1	1	-16	.	0	.	32*
